Only some compounds are listed: those with a hit (about 3.5% of all), similar ones and a draw of the others.
MrgX1 agonist = activates human MrgX1 receptor signaling; Q96LB2; MrgX1-HEK293 cells, Fluo-4 calcium fluorescence, agonist mode; stronger effect = higher value; B-score at 10 µM; 0.44% of 310,000 active; AID 588627;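 active means calcium response B-score plate-corrected fluorescence ratio at least 3 library SD, with starting fluorescence B-score inside 5 SD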
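Material – MrgX1-expressing HEK293 cells · Input – 15,000 cells seeded per well · Dosing – compound as first of three additions · Times – overnight seeding, then 1 h dark dye loading · Measured by – kinetic Fluo-4 NW fluorescence of intracellular calcium · Read-out – B-scored fluorescence response ratio · Benchmarks – positive and negative control wells on each plate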
RGS4 pot = potentiators or activators of RGS4; HEK293 M3R/inducible RGS4, carbachol calcium flux Fluo4; stronger effect = lower value; B-score at 10 µM; 0.92% of 310,000 active;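 active means B-score of the integrated calcium signal more than 4 SD below the library mean, with starting fluorescence not abnormally high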;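 further: negative B-score means reduced calcium response which marks RGS4 activation or potentiation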
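Also added: carbachol at ECmax as muscarinic agonist stimulus; Assay system: HEK293 cells with stable M3R and inducible RGS4; Timing: overnight RGS4 induction, 30 min dye load 37 °C, 20 min compound RT; Measured by: Fluo4-AM (2 µM) calcium-flux fluorescence, kinetic read.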
MrgX1 antagonist = antagonists of human MrgX1 receptor. Q96LB2. MRGX1-HEK293 calcium flux, Fluo-4, BAM8-22 antagonism; stronger effect = lower value. B-score at 10 µM. 1.3% of 310,000 active;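 active means calcium-response B-score plate-corrected more than 3 library SD below zero, starting fluorescence within 5 deviations, no agonist response on first addition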;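 further: peak minus trough fluorescence over baseline after final BAM8-22 challenge near maximal dose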
RGS4 block = human RGS4 inhibition; HEK293 M3R/RGS4 inducible, Fluo-4 calcium flux; stronger effect = higher value; triggered by carbachol at its EC20; P49798; B-score at 10 µM; 0.45% of 310,000 active;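 active means B-score, a plate-corrected calcium signal, over three deviations above library mean, with baseline fluorescence within five deviations of library mean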;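 further: RGS4 expression induced by doxycycline in cells with stable M3 receptor; B-score is computed from the integrated fluorescence ratio over baseline after carbachol; higher B-score means a larger calcium signal and so more RGS4 inhibition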
Target sequence (P49798 whole entry, looked up): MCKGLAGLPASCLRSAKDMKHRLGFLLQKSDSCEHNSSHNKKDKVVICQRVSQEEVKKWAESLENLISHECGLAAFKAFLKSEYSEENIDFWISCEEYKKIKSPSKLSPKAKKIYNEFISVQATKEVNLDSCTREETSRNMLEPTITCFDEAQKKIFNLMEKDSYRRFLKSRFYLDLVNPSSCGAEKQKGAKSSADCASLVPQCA
MrgX1 PAM = allosterically activates human MrgX1 receptor signaling; Q96LB2; MrgX1-HEK293, Fluo-4 calcium flux, FDSS; stronger effect = higher value; B-score at 10 µM; 0.63% of 310,000 active; AID 588675;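 active means plate-corrected calcium response at least 3 library SD above typical, normal starting fluorescence, not activating the receptor alone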;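 further: compound read alongside a low EC10 to EC30 dose of BAM8-22 agonist; peak minus trough fluorescence over baseline measured at the second addition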
* hit, by the source's call; i = inactive; . = no result shown.

SMILES	MrgX1 agonist	RGS4 pot	MrgX1 antagonist	RGS4 block	MrgX1 PAM
Cc1ccccc1CN1C(=O)CS/C1=N/N=C/c1ccco1	i	i	i	i	7.18*
CC(C)OCCCn1c(=S)[nH]c2cc3c(cc2c1=O)OCO3	i	i	i	i	i
CC(C)c1ccc(NC(=O)[C@@H](C)NC(=O)[C@@H]2Cc3ccccc3CN2)cc1	i	-7.38*	i	i	i
CCCOc1cccc(-c2cc(-c3n[nH]c(=S)n3CC)c3ccccc3n2)c1	i	-8.52*	i	i	i
CCOC(=O)c1ccccc1NC(=O)c1ccc(N(C)S(C)(=O)=O)cc1	i	i	i	i	i
Cc1cc(C)c(S(=O)(=O)Nc2ccc3c4c(cccc24)CC3)c(C)c1	i	-7.55*	i	i	i
COc1cccc(N/C(SC)=C(/C#N)C(=O)NCc2cccs2)c1	i	-7.53*	i	i	i
COc1ccccc1C(C)Nc1nc(-c2cccnc2)nc2ccccc12 (configuration not stated)	i	-7.12*	i	i	i
CCc1ccc(N2CC(O)(c3cccs3)[N+]3=C2SCCC3)cc1 (configuration not stated)	i	-7.48*	i	i	i
COc1cccc([C@@H]2CC=C(C(=O)O)[C@H](c3ccc(Cl)cc3)N2S(=O)(=O)c2ccc(C)cc2)c1	i	.	i	.	i
C=CC[n+]1c(-c2ccc(OC)c(OC)c2)csc1NNC(=O)Nc1ccccc1	i	i	-4.57*	i	i
CC1=CC(C)(C)Nc2ccc(OC(=O)c3ccco3)cc21	i	i	i	i	i
Cc1cc(NCc2ccccn2)n2ncc(-c3ccc(Cl)cc3)c2n1	i	i	i	i	i
Cc1cccc(NC(=O)c2ccccn2)c1C	i	i	i	i	i
Cc1ncc(CO)c(/C=N/NC(=S)Nc2ccc(Cl)c(Cl)c2)c1O	i	i	-9.57*	i	i
CCOC(=O)c1cccc(N/C=C/C(=O)c2ccc(OC)c(OC)c2)c1	i	-8.3*	i	i	i
O=C(Nc1ccc(-c2nc3ccccc3o2)cc1)c1ccc(N2CCOCC2)c([N+](=O)[O-])c1	i	i	-6.54*	i	i
Cc1coc2c(C)c3oc(=O)c(CCC(=O)NCCN4CCOCC4)c(C)c3cc12	i	-7.02*	i	i	i
N#CCCN(Cc1cccnc1)S(=O)(=O)c1ccc(S(=O)(=O)NC2CCCCC2)cc1	i	i	-5.62*	i	i
Cc1cccc(OCc2nc(C#N)c(N3CCCC3)o2)c1	i	i	i	i	i
O=C(O)CCS(=O)(=O)c1nc(-c2cccs2)cc(C(F)(F)F)n1	i	i	i	i	i
COc1cccc([C@@H]2CC=C(C(=O)O)[C@H](c3ccccc3F)N2S(=O)(=O)c2ccc(C)cc2)c1	i	.	i	.	8.35*
CCOc1ccc(N=c2scc(-c3ccc(OC)cc3)n2CCO)cc1	i	i	i	i	i
C=CCN(c1ccccc1)S(=O)(=O)c1cccc(C(=O)NNC(=O)c2ccccc2O)c1	i	i	i	i	i
O=C(Nc1ccccc1Cl)c1csc(-c2cccnc2)n1	i	i	i	i	i
CCc1nc(N)c(C#N)c(-c2ccc(O)c(OC)c2)c1C	i	i	i	i	i
Cn1c(/C(C#N)=C(\O)c2cccc(F)c2)nc2ccccc21	i	i	-5.38*	i	i
CC1=NN(C(N)=S)C(=O)C1N=Nc1cccc(Cl)c1C (configuration not stated)	i	i	i	i	8.62*
CN(C)CC/C=C1/c2ccccc2Sc2c(O)cc(Cl)cc21	i	-7.34*	i	i	i
C[n+]1ccc(/C=C/c2c[nH]c3ccc(F)cc23)cc1	i	-7.84*	i	i	i
